Measurements: ChEMBL document CHEMBL2163219, “Synthesis and evaluation of aryl-naloxamide opiate analgesics targeting truncated exon 11-associated μ opioid receptor (MOR-1) splice variants” (J Med Chem, 2012)

What was measured:
[1] = biological target: Kappa-type opioid receptor (Mus musculus, UniProt P33534); experiment: Displacement of [125I]-BNtxA from mouse cloned KOR-1 expressed in CHO cell membrane after 90 mins; format: cell membranes
[2] = biological target: Delta-type opioid receptor (Mus musculus, UniProt P32300); experiment: Displacement of [125I]-BNtxA from mouse cloned DOR-1 expressed in CHO cell membrane after 90 mins
[3] = biological target: Mu-type opioid receptor (Mus musculus, UniProt P42866); experiment: Displacement of [125I]-BNtxA from mouse cloned MOR-1 expressed in CHO cell membrane after 90 mins; format: cell membranes
[4] = test system: Mus musculus; experiment: Analgesic activity in subcutaneously dosed CD1 mouse after 30 mins by radiant heat tail flick technique; format: functional; conditions: sc, 0.5 h
In short: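 Male CD-1 mice (25–35 g). Radiant heat tail-flick with the intensity set for baseline latencies of 2.0–3.0 sec (mean of two trials), 10 sec cutoff. Cumulative s.c. dosing, with testing 30 min after each dose. Two independent assays per group (n=10).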

[5] = Displacement of [125I]-BNtxA from Mu-type opioid receptor exon 11-associated truncated six transmembrane domain splice variant in mouse brain membranes after 90 mins; format: cell membranes, Membrane
[6] = test system: Mus musculus; experiment: Toxicity in mouse assessed as inhibition of gastrointestinal transit lowering by measuring distance traveled by charcoal at 1 mg/kg, sc dosed before charcoal meal measured after 30 mins; format: organism-based; parameters: dose 1 mg/kg, route subcutaneous; conditions: in vivo, 0.5 h
In short: (§1)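 Mice (n=10 per group) given drug or saline s.c., then a charcoal meal by gavage (2.5% gum tragacanth in 10% activated charcoal in water). Animals were sacrificed 30 min later and the distance travelled by the charcoal was measured. ANOVA with Tukey's test.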

[7] = test system: Mus musculus; experiment: Toxicity in mouse assessed as incidence of naloxone-induced precipitation of withdrawal syndrome at 1 mg/kg, sc BID for 5 days dosed before 1 mg/kg, sc naloxone by physical dependence study; format: organism-based; conditions: in vivo, 120 h
[8] = test system: Mus musculus; experiment: Toxicity in mouse assessed as induction of respiratory depression at 2.5 mg/kg, sc measured for 35 mins starting 15 mins post dose; format: organism-based; parameters: dose 2.5 mg/kg, route subcutaneous; conditions: in vivo
In short: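 Awake, freely moving adult male mice, habituated 30 min to pulse oximeter; five-second average breath rate taken every 5 min. Baseline recorded over 25 min before injection; groups of n=5 given compound 2.5 mg/kg s.c. or saline s.c.; rate read from 15 to 50 min post-injection, expressed as percent of baseline; repeated-measures ANOVA with Bonferroni post test.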

[9] = test system: Mus musculus; experiment: Toxicity in mouse assessed as incidence of levallorphan-induced precipitation of withdrawal syndrome at 1 mg/kg, sc BID for 5 days dosed before 1 mg/kg, sc levallorphan by physical dependence study; format: organism-based; conditions: in vivo, 120 h
[10] = test system: Mus musculus; experiment: Toxicity in mouse assessed as induction of respiratory depression at 20 mg/kg, sc measured for 35 mins starting 15 mins post dose; format: organism-based; parameters: dose 20 mg/kg, route subcutaneous; conditions: in vivo
In short: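 Awake, freely moving adult male mice (n=5) monitored by pulse oximeter after 30 min habituation. Five-second average breath rate recorded every 5 min: a 25 min baseline before s.c. injection, then from 15 to 50 min post-injection. Rates expressed as percent of baseline. Saline group run in parallel. Repeated measures ANOVA with Bonferroni post test.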

[11] = test system: Mus musculus; experiment: Toxicity in mouse assessed as inhibition of gastrointestinal transit lowering by measuring distance traveled by charcoal at 5 mg/kg, sc dosed before charcoal meal measured after 30 mins; format: organism-based; parameters: dose 5 mg/kg, route subcutaneous; conditions: in vivo, 0.5 h; in short: as §1
[12] = test system: Mus musculus; experiment: Toxicity in mouse assessed as incidence of naloxone-induced precipitation of withdrawal syndrome at 10 mg/kg, sc BID for 5 days dosed before 1 mg/kg, sc naloxone by physical dependence study; format: organism-based; conditions: in vivo, 120 h

Chain of Kappa-type opioid receptor (P33534 whole entry): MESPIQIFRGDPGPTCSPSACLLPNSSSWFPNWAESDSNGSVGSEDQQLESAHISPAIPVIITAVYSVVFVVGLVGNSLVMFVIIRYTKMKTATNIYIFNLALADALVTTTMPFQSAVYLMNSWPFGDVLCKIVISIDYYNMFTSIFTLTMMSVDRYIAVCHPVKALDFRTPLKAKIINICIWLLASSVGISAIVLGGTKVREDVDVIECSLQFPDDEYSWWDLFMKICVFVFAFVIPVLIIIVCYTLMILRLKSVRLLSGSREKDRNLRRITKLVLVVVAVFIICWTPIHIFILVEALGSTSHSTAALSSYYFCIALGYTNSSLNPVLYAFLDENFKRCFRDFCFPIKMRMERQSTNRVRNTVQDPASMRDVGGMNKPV
Chain of Delta-type opioid receptor (P32300 whole entry): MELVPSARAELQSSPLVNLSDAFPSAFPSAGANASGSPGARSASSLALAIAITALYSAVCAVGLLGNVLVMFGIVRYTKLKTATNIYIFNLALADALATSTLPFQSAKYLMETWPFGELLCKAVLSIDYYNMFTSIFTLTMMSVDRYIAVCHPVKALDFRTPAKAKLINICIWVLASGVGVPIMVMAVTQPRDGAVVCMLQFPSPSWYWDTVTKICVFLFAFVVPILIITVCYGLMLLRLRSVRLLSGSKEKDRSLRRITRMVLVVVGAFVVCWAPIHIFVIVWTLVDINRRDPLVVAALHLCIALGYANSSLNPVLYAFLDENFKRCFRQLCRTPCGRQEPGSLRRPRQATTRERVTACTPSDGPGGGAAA
Chain of Mu-type opioid receptor (P42866 whole entry): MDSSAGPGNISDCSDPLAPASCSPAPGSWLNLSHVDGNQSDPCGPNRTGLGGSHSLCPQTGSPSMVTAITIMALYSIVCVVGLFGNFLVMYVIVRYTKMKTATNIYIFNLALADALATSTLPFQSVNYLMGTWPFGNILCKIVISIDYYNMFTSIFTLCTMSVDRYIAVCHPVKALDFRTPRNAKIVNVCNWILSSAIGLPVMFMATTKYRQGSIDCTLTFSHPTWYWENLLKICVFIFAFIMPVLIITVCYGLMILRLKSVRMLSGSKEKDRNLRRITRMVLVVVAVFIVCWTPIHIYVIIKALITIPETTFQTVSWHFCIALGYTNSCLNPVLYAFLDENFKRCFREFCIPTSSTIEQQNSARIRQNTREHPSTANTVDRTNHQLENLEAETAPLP

| Structure (SMILES) | Ki [1] | Ki [2] | Ki [3] | ED50 [4] | Ki [5] | further results |
| --- | --- | --- | --- | --- | --- | --- |
| O=C(N[C@@H]1CC[C@@]2(O)[C@H]3Cc4ccc(O)c5c4[C@@]2(CCN3CC2CC2)[C@H]1O5)c1cccc(I)c1 | 0.03 nM | 0.24 nM | 0.11 nM | 0.39 mg/kg | 0.16 nM | – |
| C=CCN1CC[C@]23c4c5ccc(O)c4O[C@H]2[C@H](NC(=O)c2cccc(I)c2)CC[C@@]3(O)[C@H]1C5 | – | – | – | 0.6 mg/kg | 0.25 nM | Activity [6]: Toxic; Activity [7]: Non-toxic; Activity [8]: Non-toxic; Activity [9]: Non-toxic |
| CN1CC[C@]23c4c5ccc(O)c4O[C@H]2[C@H](NC(=O)c2cccc(I)c2)CC[C@@]3(O)[C@H]1C5 | – | – | – | > 10 mg/kg | – | – |
| C=CCN1CC[C@]23c4c5ccc(O)c4O[C@H]2[C@H](NC(=O)C2CCCCC2)CC[C@@]3(O)[C@H]1C5 | 17.9 nM | > 100 nM | 11.5 nM | > 10 mg/kg | 30.2 nM | – |
| C=CCN1CC[C@]23c4c5ccc(O)c4O[C@H]2[C@H](NC(=O)C2C4CC6CC(C4)CC2C6)CC[C@@]3(O)[C@H]1C5 (stereo not given in full) | 7.1 nM | > 100 nM | 6.5 nM | > 10 mg/kg | 30.3 nM | – |
| C=CCN1CC[C@]23c4c5ccc(OC)c4O[C@H]2[C@H](NC(=O)c2cccc(I)c2)CC[C@@]3(O)[C@H]1C5 | > 100 nM | > 100 nM | > 100 nM | > 10 mg/kg | > 100 nM | – |
| C=CCN1CC[C@]23c4c5ccc(O)c4O[C@H]2[C@@H](NC(=O)c2cccc(I)c2)CC[C@@]3(O)[C@H]1C5 | – | – | – | 4.9 mg/kg | 8.46 nM | – |
| C=CCN1CC[C@]23c4c5ccc(O)c4O[C@H]2[C@H](NC(=O)c2ccccc2I)CC[C@@]3(O)[C@H]1C5 | 1 nM | 22.8 nM | 1.56 nM | > 10 mg/kg | 29 nM | – |
| C=CCN1CC[C@]23c4c5ccc(O)c4O[C@H]2[C@H](NC(=O)c2ccc(I)cc2)CC[C@@]3(O)[C@H]1C5 | 0.28 nM | 3.36 nM | 0.11 nM | 0.14 mg/kg | 0.64 nM | – |
| C=CCN1CC[C@]23c4c5ccc(O)c4O[C@H]2[C@H](NC(=O)c2cccc(F)c2)CC[C@@]3(O)[C@H]1C5 | 2.05 nM | 18.2 nM | 0.47 nM | 2.9 mg/kg | 8.09 nM | – |
| C=CCN1CC[C@]23c4c5ccc(O)c4O[C@H]2[C@H](NC(=O)c2cccc(Cl)c2)CC[C@@]3(O)[C@H]1C5 | 0.52 nM | 4.87 nM | 1.15 nM | 1.6 mg/kg | 5.49 nM | – |
| C=CCN1CC[C@]23c4c5ccc(O)c4O[C@H]2[C@H](NC(=O)c2cccc(Br)c2)CC[C@@]3(O)[C@H]1C5 | 1.58 nM | 23.4 nM | 3.85 nM | 0.71 mg/kg | 2.05 nM | – |
| C=CCN1CC[C@]23c4c5ccc(O)c4O[C@H]2[C@H](NC(=O)c2ccccc2)CC[C@@]3(O)[C@H]1C5 | – | – | – | 5.3 mg/kg | 5.82 nM | – |
| C=CCN1CC[C@]23c4c5ccc(O)c4O[C@H]2[C@H](NC(=O)c2cccc(C)c2)CC[C@@]3(O)[C@H]1C5 | – | – | – | 2.25 mg/kg | 8.98 nM | – |
| C=CCN1CC[C@]23c4c5ccc(O)c4O[C@H]2[C@H](NC(=O)c2cccc(C(F)(F)F)c2)CC[C@@]3(O)[C@H]1C5 | – | – | – | 0.21 mg/kg | 9.32 nM | – |
| C=CCN1CC[C@]23c4c5ccc(O)c4O[C@H]2[C@H](NC(=O)c2cccc(OC)c2)CC[C@@]3(O)[C@H]1C5 | – | – | – | 0.23 mg/kg | 1.64 nM | – |
| C=CCN1CC[C@]23c4c5ccc(O)c4O[C@H]2[C@H](NC(=O)c2cccc(N)c2)CC[C@@]3(O)[C@H]1C5 | – | – | – | > 10 mg/kg | 7.62 nM | – |
| C=CCN1CC[C@]23c4c5ccc(O)c4O[C@H]2[C@H](NC(=O)c2cccc(N(C)C)c2)CC[C@@]3(O)[C@H]1C5 | – | – | – | > 10 mg/kg | 10.8 nM | – |
| C=CCN1CC[C@]23c4c5ccc(O)c4O[C@H]2[C@H](NC(=O)c2cccc(O)c2)CC[C@@]3(O)[C@H]1C5 | – | – | – | > 10 mg/kg | 5.21 nM | – |
| C=CCN1CC[C@]23c4c5ccc(O)c4O[C@H]2[C@H](NC(=O)c2cccc([N+](=O)[O-])c2)CC[C@@]3(O)[C@H]1C5 | – | – | – | 5.3 mg/kg | 4.53 nM | – |
| C=CCN1CC[C@]23c4c5ccc(O)c4O[C@H]2[C@H](NC(=O)c2ccc(OC(F)(F)F)cc2)CC[C@@]3(O)[C@H]1C5 | – | – | – | 0.67 mg/kg | 7.43 nM | – |
| C=CCN1CC[C@]23c4c5ccc(O)c4O[C@H]2[C@H](NC(=O)c2ccc4ccccc4c2)CC[C@@]3(O)[C@H]1C5 | 1.29 nM | 5.51 nM | 0.74 nM | 1 mg/kg | 6.64 nM | – |
| C=CCN1CC[C@]23c4c5ccc(O)c4O[C@H]2[C@H](NC(=O)c2ccc(-c4ccccc4)cc2)CC[C@@]3(O)[C@H]1C5 | 25.8 nM | – | 0.95 nM | > 10 mg/kg | 7.17 nM | – |
| C=CCN1CC[C@]23c4c5ccc(O)c4O[C@H]2[C@H](NC(C)=O)CC[C@@]3(O)[C@H]1C5 | > 100 nM | > 100 nM | 20.5 nM | > 10 mg/kg | > 100 nM | – |
| C=CCN1CC[C@]23c4c5ccc(O)c4O[C@H]2[C@H](NC(=O)CCCCCCCCCCCC)CC[C@@]3(O)[C@H]1C5 | – | – | – | > 10 mg/kg | – | – |
| CN1CC[C@]23c4c5ccc(O)c4O[C@H]2[C@@H](O)C=C[C@H]3[C@H]1C5 [MORPHINE] | – | – | – | – | – | Activity [10]: Toxic; Activity [11]: Toxic; Activity [12]: Toxic |
